Bioassay records as filed in PubChem.
ASAP1 GAP inh = inhibitors of human ASAP1 ArfGAP activity; Q9ULH1; ASAP1-stimulated ARF1 GTP hydrolysis, GDP FP detection; inhibition, % at 16.5 µM; actives 0.19% (n = 360,000); AID 624377; in the data active = inhibition above about 25%
PAFAH2 inh = inhibitors of human PAFAH2 | Q99487 | recombinant PAFAH2, FP-rhodamine activity probe, fluorescence polarization | inhibition, % at 3.39 µM | actives 0.99% (n = 340,000);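 active = inhibition above the mean over all tested compounds plus 3 SD, cut at about 30% in these data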;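 note: inhibitors block probe labeling of enzyme so polarization drops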
PAFAH1B2 inh = PAFAH1B2 (human) inhibition. P68402. recombinant PAFAH1B2, FP-rhodamine activity probe, fluorescence polarization. inhibition, % at 3.39 µM. actives 1.2% (n = 340,000);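 active = inhibition above the mean of all tested compounds plus 3 SD, cut at about 24% in these data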
Target sequence (P68402 whole entry, looked up): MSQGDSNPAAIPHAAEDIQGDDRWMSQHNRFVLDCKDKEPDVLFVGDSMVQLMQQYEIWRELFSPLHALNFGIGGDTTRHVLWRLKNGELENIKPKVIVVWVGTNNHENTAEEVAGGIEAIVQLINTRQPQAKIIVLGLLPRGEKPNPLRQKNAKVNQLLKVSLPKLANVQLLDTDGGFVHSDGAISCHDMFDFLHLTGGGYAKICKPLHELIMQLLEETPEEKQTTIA
PAFAH1B3 FP inh = PAFAH1B3 (human) inhibition; Q15102; recombinant PAFAH1B3, FP-rhodamine probe, fluorescence polarization; inhibition, % at 3.39 µM; actives 0.28% (n = 340,000);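 active = inhibition above the screen-wide average of all tested compounds plus 3 SD, cut at about 25% in these data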
Target sequence (Q15102 whole entry, looked up): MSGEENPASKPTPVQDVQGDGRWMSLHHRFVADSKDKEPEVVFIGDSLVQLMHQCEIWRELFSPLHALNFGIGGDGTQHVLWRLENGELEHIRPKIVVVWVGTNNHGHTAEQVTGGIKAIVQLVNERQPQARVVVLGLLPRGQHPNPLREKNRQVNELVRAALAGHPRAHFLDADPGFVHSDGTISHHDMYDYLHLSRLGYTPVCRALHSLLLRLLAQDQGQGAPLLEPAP
pPAFAH inh = pPAFAH (human) enzyme inhibition; Q13093; recombinant pPAFAH, FP-rhodamine probe fluorescence polarization; inhibition, % at 3.39 µM; actives 1.5% (n = 330,000); AID 463082;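 active = inhibition above the mean inhibition across the screen plus 3 SD, cut at about 25% in these data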;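 note: inhibitors block binding of the rhodamine activity-based probe so polarization drops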
ARFGAP1 inh = rat ARFGAP1 inhibition; Arfgap1-stimulated ARF1 GTP hydrolysis, GDP FP detection; inhibition, % at 16.5 µM; actives 0.26% (n = 360,000); AID 651572;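 active = inhibition above a per-plate limit, mean inhibition of low control wells plus 3 SD, cut at about 25% in these data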
Target sequence (Q62848 1-136 limits assumed): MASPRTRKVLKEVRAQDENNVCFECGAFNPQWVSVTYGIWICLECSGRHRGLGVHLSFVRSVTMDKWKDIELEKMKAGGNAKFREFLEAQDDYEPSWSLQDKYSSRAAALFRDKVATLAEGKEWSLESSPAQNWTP
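Assay system: Rat Arfgap1 GAP domain (His6, aa 1-136), purified enzyme | Buffer or medium: HEPES 25 mM pH 7.5, NaCl 150 mM, MgCl2, DTT | Schedule: GTP hydrolysis reaction 2 h at 25 °C | Signal: FP of antibody-bound GDP Alexa 633 tracer, ex 620/em 688 nm | Measure: Percent inhibition of Arfgap1-stimulated GTP hydrolysis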
PAFAH2 confirm = PAFAH2 (human) inhibition, confirmed; shares compounds with PAFAH2 inh; recombinant PAFAH2, FP-rhodamine activity probe, fluorescence polarization; inhibition, % at 3.39 µM; actives 65% (n = 2,300); AID 493030;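 active = mean inhibition over three repeats above a set limit taken from the earlier primary screen, cut at about 30% in these data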;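 note: inhibitor blocks binding of rhodamine activity probe so polarization falls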
Hits are given with their value; . = inactive; / = not tested or not shown. Shown are actives, neighbours in structure and some others; about 2.7% of the full set was active somewhere.

SMILES	ASAP1 GAP inh	PAFAH2 inh	PAFAH1B2 inh	PAFAH1B3 FP inh	pPAFAH inh	ARFGAP1 inh	PAFAH2 confirm
N[C@@H](Cc1ccc(O)c(O)c1)C(=O)O	.	.	.	.	/	.	/
Cc1ccccc1NC(=O)COC(=O)c1cccc(S(=O)(=O)N2CCCCC2)c1	.	45	.	.	.	.	.
COc1ccc(CC(=O)OC(C)CN2CCCC2)cc1 (stereo not drawn)	.	.	.	.	.	.	/
O=C(COC(=O)c1cccs1)NC1CCCCC1	.	76.0	.	.	.	.	84.7
Cc1cc(C(=O)OCC(=O)NC2CC2)ccc1[N+](=O)[O-]	.	.	.	.	.	.	/
O=C(/C=C/c1ccccc1)OCCN=C1NS(=O)(=O)c2ccccc21	.	30	.	.	.	.	.
COC(=O)[C@]12C[C@H](CC(=O)NCc3cccc(C(F)(F)F)c3)C(=O)N(CCC3=CCCCC3)C1=C[C@H](COCc1ccccc1)O[C@@H]2C	.	/	/	/	/	.	/
Cc1cccc(C(=O)Nc2cc(Cl)ccc2-n2cncn2)c1[N+](=O)[O-]	.	39	.	.	.	.	31
CC(=O)c1cccc(-c2csc(N3CCC(C(N)=O)CC3)n2)c1	.	.	.	.	.	.	/
O=c1c2ccccc2nc(-c2ccco2)n1CCc1ccc(O)cc1	.	.	.	.	.	.	/
C=CCn1c(C)cc(C(=O)COC(=O)/C=C/c2c(C)nn(C3CCS(=O)(=O)C3)c2Cl)c1C (stereo not drawn)	.	53	.	.	.	.	43
O=C(OCc1nnc(-c2ccccc2)o1)c1ccco1	.	45.3	.	.	.	.	41.9
COc1cc(-c2cccs2)cc(=O)c2c(C)oc(C)c12	.	32	.	.	.	.	.
COc1cc(C(=O)OCC(=O)NC2CC2)cc(OC)c1OC	.	.	.	.	.	.	/
O=Cc1ccc(C(=O)OCC(=O)N2CCCC2)cc1	.	.	.	.	.	.	/
COc1cccc(NC(=O)COC(=O)/C=C/c2c(C)nn(-c3ccccc3)c2C)c1	.	78	.	.	.	.	80
Cc1nc(NCCC(C)C)c2nnn(Cc3ccccc3)c2n1	.	.	.	.	.	.	/
Cc1ccnc(NS(=O)(=O)c2ccc(NC(=O)CC(C)c3ccccc3)cc2)n1 (stereo not drawn)	.	.	.	.	.	.	/
COc1cccc(/C=C/C(=O)OCC(=O)NC2CCCC2)c1	.	/	/	/	/	.	/
COC(=O)c1ccccc1S(=O)(=O)NNC(=O)Nc1ccccc1	.	34.4	.	.	.	.	.
Nc1ccc(C(=O)OCC(=O)N2CCc3ccccc3C2)cc1[N+](=O)[O-]	.	51	.	.	.	.	46
O=C(OCc1nnc(-c2ccccc2)o1)c1cc(=O)c2ccccc2o1	.	.	.	.	.	.	/
CC(=O)Nc1cccc2c1Cc1ccccc1-2	/	42	.	.	.	/	.
CCCOC(=O)c1ccc(Oc2cn[nH]c2-c2ccc(O)cc2O)cc1	.	.	.	.	.	.	/
Cc1cc([N+](=O)[O-])cc2c1NC(c1ccccn1)C1CC=CC21 (stereo not drawn)	.	.	.	.	.	.	/
SMILES	ASAP1 GAP inh	PAFAH2 inh	PAFAH1B2 inh	PAFAH1B3 FP inh	pPAFAH inh	ARFGAP1 inh	PAFAH2 confirm
O=C(N/N=C/c1cccc(Cl)c1)C(c1ccncc1)N1CCOCC1 (stereo not drawn)	.	50.5	.	.	.	.	40.7
Cc1ccc(CNC(=O)C2CCC(=O)N(CCCN3CCOCC3)C2)cc1 (stereo not drawn)	.	.	.	.	.	.	/
Cc1ccc(CO/N=C/c2c(O)cc(C)oc2=O)cc1	.	36.8	.	.	.	.	.
COc1ccc(N2CCN(C(=O)NC3CCCCC3)CC2)cc1	.	.	.	.	.	.	/
C[C@H]1CN(S(=O)(=O)C(C)(C)C)[C@H](CCO)/C1=C\CCO	.	/	/	/	/	.	/
O=c1oc(-c2cccnc2)nc2ccccc12	.	.	.	.	.	.	/
O=C(COC(=O)/C=C/c1ccc(Cl)cc1)NC1CCCC1	.	64	.	.	.	.	67
COCCCN1C(=O)C(CC(=O)NCc2cccs2)CC(C(=O)N(C(C)C)C(C)C)=C1C (stereo not drawn)	.	/	/	/	/	.	/
CSc1ccc(/C=C2/C(=N)N3N=C(CC(=O)N4CCCC4)SC3=NC2=O)cc1	.	.	.	.	.	.	/
CN1/C(=C\C(=O)COC(=O)c2ccco2)C(C)(C)c2ccccc21	.	33.3	.	.	.	.	36.9
CCCNC(=O)COC(=O)c1ccc(Cl)c(S(=O)(=O)N2CCCC2)c1	.	34	.	.	.	.	.
O=C(CN1C(=O)C2CC=CCC2C1=O)Nc1nnc(SCc2c(Cl)cccc2Cl)s1 (stereo not drawn)	.	78	.	.	.	.	74
O=C(CCS(=O)(=O)c1ccc(F)cc1)N1CCN(c2ccccc2)CC1	.	32	.	.	.	.	.
COc1cccc(CNC(=O)c2ccccc2-c2ccccc2C(=O)O)c1	.	.	.	.	.	.	/
O=S1(=O)N[C@@H](Cc2ccccc2)COc2cccc(N3CCCCC3)c21	.	/	/	/	/	.	/
CCOC(=O)c1csc(NC(=O)CSc2nnnn2-c2ccc3c(c2)OCCO3)n1	.	.	.	.	.	.	/
O=C(NCCO)C(=O)c1c(-c2ccc(Cl)cc2)cc2ccccn12	.	.	.	.	.	.	/
Cc1cc2c(c(=O)o1)[C@@]1(C(=O)N(C)c3ccc([N+](=O)[O-])cc31)C1=C(CCCC1=O)O2	.	/	/	/	/	.	/
Cc1cccc(SCc2noc(C(=O)NCC3CCCO3)c2C(=O)O)c1 (stereo not drawn)	.	.	.	.	.	.	/
Cn1c(=O)n(CCOc2ccccc2Cl)c2ccccc21	.	.	.	.	.	.	/
C/C(=N\OC(=O)c1ccc(C)cc1)c1sc(C)nc1C	.	55	.	.	.	.	43
O=C(COC(=O)c1ccc(Cl)c(S(=O)(=O)N2CCCCCC2)c1)Nc1ccccc1	.	44	.	.	.	.	31
CCn1cc(/C=N/NC(=O)c2ccc3c(c2)OCO3)cn1	.	.	.	.	.	.	/
CCOC(=O)C1(C)CCN1C(=O)c1c(F)cccc1F (stereo not drawn)	.	/	/	/	/	.	/
Cc1ccc(S(=O)(=O)ON2C(=O)c3cccc4cccc(c34)C2=O)cc1	.	30	.	.	.	.	.
Oc1c(Cl)cccc1C=Nc1cc(C(F)(F)F)ccc1N1CCCC1	.	.	.	.	.	.	/
O=C(COC(=O)C1CC1)Nc1ccc(N=Nc2ccccc2)cc1	.	85	.	.	.	.	78
